OX1R antag-1 = OX1R (human) antagonism | O43613 | OX1R-expressing cells, FRET antagonist read-out | inhibition, % at 6.6 µM | 1.8% of 330,000 active; in the data active means inhibition mostly above about 38%, no sharp cut-off; inactive means mostly below about 40%;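 further: 0% = agonist challenge alone and 100% = reference antagonist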
TAAR1 antag = human TAAR1 antagonism; Q96RJ0; CHO RD-HGA16 TAAR1, Fluo-8 calcium fluorescence, antagonist; inhibition, % at 3 µM; 1.5% of 360,000 active; AID 624466;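 active means inhibition above a per-plate cutoff, the mean inhibition of test compounds on that plate plus 3 SD, cut at about 49% in these data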;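 further: 0% = DMSO plus EC80 beta-PEA response and 100% = DMSO alone without agonist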
Target sequence (Q96RJ0 whole entry, looked up): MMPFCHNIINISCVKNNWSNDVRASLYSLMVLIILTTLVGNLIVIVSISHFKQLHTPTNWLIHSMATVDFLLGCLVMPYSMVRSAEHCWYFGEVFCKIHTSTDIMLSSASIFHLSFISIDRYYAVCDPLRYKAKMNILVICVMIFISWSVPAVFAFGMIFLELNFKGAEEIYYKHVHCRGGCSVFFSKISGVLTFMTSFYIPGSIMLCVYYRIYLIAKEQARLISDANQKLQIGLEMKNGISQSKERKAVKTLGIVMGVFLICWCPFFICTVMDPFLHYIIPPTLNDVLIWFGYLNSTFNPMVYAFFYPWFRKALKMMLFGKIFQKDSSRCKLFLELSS
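Test system: hTAAR1-expressing CHO RD-HGA16 cells, Gα16-coupled; Probe or stimulus: EC80 β-phenethylamine stimulus; Compound dosing: single nominal final test compound concentration of 3 µM; Timing: 140 s kinetic read after compound, 140 s after agonist; Signal: Fluo-8 calcium-sensitive fluorescence; Measure: % inhibition of agonist calcium response; Controls: DMSO and EC80 PEA controls.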
GPR7 antag = human neuropeptides B/W receptor 1 antagonism; P48145; GPR7-expressing cells, fluorescence antagonist assay; inhibition, % at 4.4 µM; 1.1% of 290,000 active; AID 1861; in the data active means inhibition above about 16%, passing the limit was not always enough;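 further: cells stimulated with the agonist NPW; 0% = agonist with vehicle and 100% = vehicle without agonist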
Target sequence (P48145 whole entry, looked up): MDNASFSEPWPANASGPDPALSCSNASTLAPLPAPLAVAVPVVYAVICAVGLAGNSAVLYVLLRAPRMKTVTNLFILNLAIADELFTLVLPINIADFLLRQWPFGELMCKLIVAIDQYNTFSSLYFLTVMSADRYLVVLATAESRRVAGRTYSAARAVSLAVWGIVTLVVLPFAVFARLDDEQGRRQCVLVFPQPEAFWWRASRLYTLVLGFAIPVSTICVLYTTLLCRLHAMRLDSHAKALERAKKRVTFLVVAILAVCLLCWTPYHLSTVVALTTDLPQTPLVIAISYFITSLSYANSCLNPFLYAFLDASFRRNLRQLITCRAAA
OX1R antag-2 = human HCRTR1 antagonism | CHO/OX1R cells, Fluo-8 calcium fluorescence, orexin A | 0.43% of 330,000 active | inhibition, % at 5 µM | AID 434989 | O43613;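 active means inhibition above its plate's threshold, mean inhibition of all tested compounds on the plate plus 3 SD, cut at about 37% in these data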;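 further: 0% = orexin A challenge wells and 100% = SB-334867-A antagonist wells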
TAAR1 ag = agonists of human TAAR1. CHO RD-HGA16 TAAR1, Fluo-8 calcium fluorescence; vehicle wells 0%, saturating PEA agonist 100%. activation, % at 3 µM. 0.99% of 360,000 active. AID 624467;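 active means activation above the mean activation of all test compounds in the run plus 3 SD, cut at about 38% in these data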
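Assay system: CHO-derived RD-HGA16 cells with stable Gα16 and human TAAR1; timing: 17-24 h seeding, 75 min 37 °C dye, 30 min RT; read-out: % activation from peak over basal fluorescence ratio, DMSO-to-PEA scaled; measured by: kinetic Fluo-8 calcium fluorescence; benchmarks: low control DMSO, high control PEA (EC100); doses: 3 µM single concentration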
CHO parental Ca = signal in parental CHO cells, OX1R antagonist counter-screen; inhibition, % at 5.6 µM; 0.63% of 330,000 active; parental CHO-K1, ATP-induced calcium, Fluo-8 fluorescence;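 active means inhibition above that plate's mean sample inhibition plus 3 SD, cut at about 26% in these data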;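 further: 0% = ATP-challenged DMSO wells and 100% = DMSO wells without ATP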
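Test system: untransfected parental CHO cell line; also added: ATP stimulus; dosing: 5.6 µM, single dose; signal: calcium-sensitive Fluo-8 fluorescence; measure: percent inhibition of ATP-evoked calcium rise, normalized to controls; benchmarks: low control ATP plus DMSO, high control DMSO only; replication: one well per compound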
GPR7 antag cf = human GPR7 antagonism, confirmation assay. shares compounds with GPR7 antag. GPR7-expressing cells, calcium fluorescence antagonist mode. inhibition, % at 4.4 µM. 52% of 2,400 active. AID 1952; in the data active means inhibition above about 24%;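 further: stimulated with the GPR7 agonist NPW; 0% = agonist plus vehicle and 100% = vehicle alone without agonist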
MCHR1 antagonist = antagonizes human MCHR1, a GPR7 antagonist counter-screen | shares compounds with GPR7 antag | MCHR1-expressing cells, fluorescence antagonist assay | inhibition, % at 4.4 µM | 62% of 2,400 active | AID 2148; in the data active means inhibition above about 22%;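 further: 0% = vehicle with agonist and 100% = vehicle without agonist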
Starred values were filed as active, the others as inactive. The list is not random: actives were taken first. Their share in the collection is about 4.5%.

Results for C=CCN=C1NC(c2ccccc2)C(C(=O)OC)=C(C)N1C (configuration not stated) ?
TAAR1 antag: -12; TAAR1 ag: 2

What do the screens show for `COc1ccc(NC(=O)C2CCN(c3nc(-c4ccc(OC)cc4)no3)CC2)cc1`?
OX1R antag-1: 2; TAAR1 antag: -4; GPR7 antag: -13; OX1R antag-2: 1; TAAR1 ag: 3; CHO parental Ca: -4

What do the screens show for `O=C(Nc1ccc(Cl)c(C(F)(F)F)c1)c1ccncc1`?
OX1R antag-1: 32; TAAR1 antag: -25; GPR7 antag: 3; OX1R antag-2: -7; TAAR1 ag: 21; CHO parental Ca: -12

What do the screens show for `CN(C)CCCNC(=O)c1c(N)[nH]c(C(=O)c2ccc(Br)cc2)c1-c1ccc(Br)cc1`?
TAAR1 antag: -14; TAAR1 ag: 2

How did CC(C)[C@@H](C)/C=C/[C@@H](C)[C@H]1CC[C@@H]2[C@]1(C)CCC1[C@]23C=C[C@]2(C[C@@H](O)CC[C@]12C)N(c1ccc(F)cn1)O3 (some centres not stated) do in these assays?
TAAR1 antag: -11; TAAR1 ag: 0

How did COc1ccc(CC(=O)OCC(=O)Nc2ccc3[nH]c(=O)[nH]c3c2)cc1OC do in these assays?
TAAR1 antag: -4; TAAR1 ag: 1

Results for COC(=O)C1(C)COP(=O)(Nc2ccc(OC)cc2)OC1 (configuration not stated) ?
TAAR1 antag: -20; TAAR1 ag: 3

How did C[C@@H]1CNC(=O)c2c(C(=O)N3CCN(c4ccccc4)CC3)ncn21 do in these assays?
TAAR1 antag: -1; TAAR1 ag: 0

How did CCOC(=O)C1(CC2CCCCO2)CCN(C2CCSCC2)CC1 (configuration not stated) do in these assays?
OX1R antag-1: 5; TAAR1 antag: -1; GPR7 antag: 25*; OX1R antag-2: -25; TAAR1 ag: 8; CHO parental Ca: -11; GPR7 antag cf: 37*; MCHR1 antagonist: 23*

Results for COc1ccc(Cn2nnnc2CN2CCC(c3nc4ccccc4s3)CC2)cc1 ?
OX1R antag-1: 13; TAAR1 antag: 43; GPR7 antag: 29*; OX1R antag-2: -4; TAAR1 ag: 21; CHO parental Ca: -4; GPR7 antag cf: 36*; MCHR1 antagonist: 64*

What do the screens show for `Clc1ccccc1Nc1ncnc2c1nnn2Cc1ccccc1`?
OX1R antag-1: 16; TAAR1 antag: -8; GPR7 antag: 34*; OX1R antag-2: -29; TAAR1 ag: 6; CHO parental Ca: -22; GPR7 antag cf: 24; MCHR1 antagonist: 4

How did Cc1cc(C)cc(Nc2ccc3nonc3c2[N+](=O)[O-])c1 do in these assays?
OX1R antag-1: 31; TAAR1 antag: -3; OX1R antag-2: -11; TAAR1 ag: -3; CHO parental Ca: -4

Results for Cc1nc2nc(C)c(C)nc2nc1C ?
TAAR1 antag: -18; TAAR1 ag: 3

What do the screens show for `CCN(CC)CCNC(=O)c1ccc(NC(=O)c2cccc(S(=O)(=O)N3c4ccccc4CC3C)c2)cc1` (configuration not stated)?
OX1R antag-1: 15; TAAR1 antag: -6; GPR7 antag: 1; OX1R antag-2: -21; TAAR1 ag: 14; CHO parental Ca: -9

What do the screens show for `c1ccc2c(c1)OC(CCCN1CCCCC1)c1ccccc1S2` (configuration not stated)?
OX1R antag-1: 9; TAAR1 antag: -14; GPR7 antag: 25*; OX1R antag-2: 15; TAAR1 ag: 35; CHO parental Ca: -6; GPR7 antag cf: 33*; MCHR1 antagonist: 54*

What do the screens show for `O=C1COc2ccc(C(=O)COC(=O)Cn3cnc4ccccc43)cc2N1`?
OX1R antag-1: 2; TAAR1 antag: 2; GPR7 antag: 24*; OX1R antag-2: -6; TAAR1 ag: 16; CHO parental Ca: -1; GPR7 antag cf: -4; MCHR1 antagonist: 2

How did CC1(C)CC(NC(=O)C2CCN(S(=O)(=O)c3ccc(Cl)c(C(F)(F)F)c3)CC2)CC(C)(C)N1 do in these assays?
TAAR1 antag: -7; TAAR1 ag: 1

Results for Cc1ccc(S(=O)(=O)N2C3CCCCC3O[C@H]2CC(=O)c2cccc3ccccc23)cc1 (some centres not stated) ?
TAAR1 antag: -12; TAAR1 ag: 2

What do the screens show for `O=C(CCn1nc(-c2ccc(Cl)cc2)c2ccccc2c1=O)Nc1cccnc1`?
OX1R antag-1: 18; TAAR1 antag: 2; GPR7 antag: 21*; OX1R antag-2: -20; TAAR1 ag: 8; CHO parental Ca: -27; GPR7 antag cf: 16; MCHR1 antagonist: 15

How did O=c1cnnc(Nc2cccc(C(F)(F)F)c2)[nH]1 do in these assays?
OX1R antag-1: 7; TAAR1 antag: 9; GPR7 antag: -10; OX1R antag-2: -2; TAAR1 ag: 11; CHO parental Ca: -9

What do the screens show for `O=C(Oc1ccc(C(=S)N2CCOCC2)cc1)c1ccccc1`?
OX1R antag-1: 11; TAAR1 antag: 19; GPR7 antag: 42*; OX1R antag-2: -17; TAAR1 ag: 2; CHO parental Ca: 2; GPR7 antag cf: 26*; MCHR1 antagonist: 15

How did Cc1cccc2sc(N(CCCN(C)C)C(=O)c3ccc4ncsc4c3)nc12 do in these assays?
OX1R antag-1: 18; TAAR1 antag: 7; GPR7 antag: 26*; OX1R antag-2: -11; TAAR1 ag: 6; CHO parental Ca: -18; GPR7 antag cf: 39*; MCHR1 antagonist: 29*

Results for Cc1ccccc1NC(=O)Nc1ccc(C(F)(F)F)cc1 ?
OX1R antag-1: 33; TAAR1 antag: -10; GPR7 antag: 54*; OX1R antag-2: 0; TAAR1 ag: 7; CHO parental Ca: 25; GPR7 antag cf: 69*; MCHR1 antagonist: 52*

Results for NC(Cc1ccc(C(F)(F)F)cc1)c1csc(NC(=O)NCCc2ccccc2)n1 (configuration not stated) ?
TAAR1 antag: -3; TAAR1 ag: 32

What do the screens show for `Cc1ccc(NC(=O)c2ccccc2NS(=O)(=O)c2ccc(Cl)s2)cc1`?
OX1R antag-1: 46; TAAR1 antag: 28; GPR7 antag: 11; OX1R antag-2: 15; TAAR1 ag: 4; CHO parental Ca: -5
